Experimental data published in ChEMBL document CHEMBL3393048, “Discovery of potent cytotoxic ortho-aryl chalcones as new scaffold targeting tubulin and mitosis with affinity-based fluorescence” (J Med Chem, 2014).
Calls of active or inactive are those of the source. No cut-off for these calls is given here.

How the values were obtained:
A549 [1] = assay: Induction of apoptosis in human A549 cells assessed as early apoptotic cells at 0.5 uM after 48 hrs by Annexin V-FITC/propidium iodide staining-based flow cytometry (reference value: 0.47%); type: functional
A549 [2] = assay: Antiproliferative activity against human A549 cells after 48 hrs by SRB method; type: functional, cell-based; details: A549, 48 h
How it was run: (§1)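 SRB assay. Cells in DMEM high glucose with 10% FBS were seeded at 5000/well and grown 24 h; a day-0 plate was fixed at that point. Compounds were added in triplicate for 48 h. Cells were fixed with TCA at 4 °C for 1 h, stained with 0.4% SRB, and the dye was solubilized in 10 mM Tris pH 10.4. OD was read at 515 nm with day-0 OD subtracted. IC50 came from nonlinear regression of dose–response curves from at least two independent experiments.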

A549 [3] = assay: Induction of apoptosis in human A549 cells assessed as total apoptotic cells at 0.5 uM after 48 hrs by Annexin V-FITC/propidium iodide staining-based flow cytometry; type: functional
Tubulin (Homo sapiens) = Tubulin (Homo sapiens) (UniProt P68371+Q9H4B7+P0DPH7+P68366+Q13509+Q71U36+P04350+Q3ZCM7+P07437+P68363+Q9BQE3+Q6PEY2+Q13885+Q9BVA1+Q9BUF5); assay: Binding affinity to tubulin (unknown origin) at 4 uM by fluorescence assay; type: protein-complex assay; details: TDE = time-dependent effect
How it was run: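 Intrinsic fluorescence on tubulin binding. Compounds were mixed with tubulin (4 μM or 8 μM) in general tubulin buffer and incubated 30 min. Readings were excitation 430/emission 510 nm or excitation 365/emission 465 nm, with kinetic reads from mixing. ΔF = stable emission minus tubulin-only fluorescence. Optimal wavelengths were set by wavelength scanning.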

A2780 [4] = assay: Antiproliferative activity against human A2780 cells after 48 hrs by SRB method; type: functional, cell-based; details: A2780, 48 h
How it was run: (§2)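 SRB assay. Cells in DMEM high glucose with 10% FBS were seeded at 5000/well and grown 24 h; a day-0 plate was fixed at that point. Compounds were added in triplicate for 48 h. IC50 came from nonlinear regression of dose–response curves from at least two independent experiments.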

A549 [5] = assay: Induction of apoptosis in human A549 cells assessed as late apoptotic cells at 0.25 uM after 48 hrs by Annexin V-FITC/propidium iodide staining-based flow cytometry (reference value: 0.10%); type: functional
A549 [6] = assay: Antiproliferative activity against cis-platinum-resistant human A549 cells after 48 hrs by SRB method; type: functional, cell-based; details: A549, 48 h; how it was run: as §1
A549 [7] = assay: Induction of apoptosis in human A549 cells assessed as total apoptotic cells at 0.25 uM after 48 hrs by Annexin V-FITC/propidium iodide staining-based flow cytometry; type: functional
MCF7 [8] = assay: Antiproliferative activity against human MCF7 cells after 48 hrs by SRB method; type: functional, cell-based; details: MCF7, 48 h; how it was run: as §2
[9] = Antiproliferative activity against human CNE2 cells after 48 hrs by SRB method; type: functional, cell-based; details: CNE-2, 48 h; how it was run: as §2
A549 [10] = assay: Induction of apoptosis in human A549 cells assessed as viable cells at 0.5 uM after 48 hrs by Annexin V-FITC/propidium iodide staining-based flow cytometry (reference value: 99.37%); type: functional; details: A549, 48 h, read-out: Activity
SW480 = assay: Antiproliferative activity against human SW480 cells after 48 hrs by SRB method; type: functional, cell-based; details: SW480, 48 h; how it was run: as §2
[11] = Antiproliferative activity against vincristine-resistant human HCT8 cells after 48 hrs by SRB method; type: functional, cell-based; details: HCT-8, 48 h; how it was run: as §1
MCF7 [12] = assay: Drug resistance index, ratio of IC50 for doxorubicin-resistant human MCF7 cells to IC50 for human MCF7 cells; type: functional
How it was run: (§3)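 Drug resistance index = IC50 in the resistant line / IC50 in its parental line. […] Pairs: A549/CDDP vs A549, MCF-7/DOX vs MCF-7, A2780/TAX vs A2780, HCT-8/VCT vs HCT-8.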

A549 [13] = assay: Induction of apoptosis in human A549 cells assessed as total apoptotic cells at 0.75 uM after 48 hrs by Annexin V-FITC/propidium iodide staining-based flow cytometry; type: functional
[14] = Drug resistance index, ratio of IC50 for vincristine-resistant human HCT8 cells to IC50 for human HCT8 cells; type: functional, HCT-8; how it was run: as §3
A549 [15] = assay: Cell cycle arrest in human A549 cells assessed as accumulation at G2/M phase at 62.5 nM after 24 hrs by Hoechst 33342 staining-based ArrayScanVTI analysis; type: functional
How it was run: (§4)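 A549 cells were seeded at 5000/well, cultured overnight, then treated 24 h over a 7.81–250 concentration series. Cells were fixed in prewarmed paraformaldehyde 10 min, permeabilized with Triton X-100, and nuclei stained with Hoechst 33342. Imaging was by ArrayScan VTI high-content analysis. Phase percentage = cells within a gated fluorescence intensity / total cells counted.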

A549 [16] = assay: Induction of apoptosis in human A549 cells assessed as early apoptotic cells at 0.25 uM after 48 hrs by Annexin V-FITC/propidium iodide staining-based flow cytometry (reference value: 0.47%); type: functional
A549 [17] = assay: Cell cycle arrest in human A549 cells assessed as accumulation at G2/M phase at 7.81 to 250 nM after 24 hrs by Hoechst 33342 staining-based ArrayScanVTI analysis; type: functional; how it was run: as §4
A2780 [18] = assay: Drug resistance index, ratio of IC50 for taxol-resistant human A2780 cells to IC50 for human A2780 cells; type: functional; how it was run: as §3
A2780 [19] = assay: Antiproliferative activity against taxol-resistant human A2780 cells after 48 hrs by SRB method; type: functional, cell-based; details: A2780, 48 h; how it was run: as §2
Tubulin = assay: Inhibition of tubulin polymerization (unknown origin) by DAPI staining-based fluorescence microscopy; type: protein-complex assay, Homo sapiens
How it was run: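 Purified tubulin (99% pure; 20 μM as supplied) mixed with compound in general tubulin buffer (80 mM PIPES pH 6.9, 2.0 mM MgCl₂, 0.5 mM EGTA) with 1 mM GTP, 20% glycerol and DAPI reporter. Polymerization tracked kinetically at 37 °C as fluorescence rise (ex 360, em 450 nm). Duplicate wells per concentration. IC50 from at least two independent experiments.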

A549 [20] = assay: Induction of apoptosis in human A549 cells assessed as late apoptotic cells at 0.75 uM after 48 hrs by Annexin V-FITC/propidium iodide staining-based flow cytometry (reference value: 0.10%); type: functional
A549 [21] = assay: Induction of apoptosis in human A549 cells assessed as late apoptotic cells at 1 uM after 48 hrs by Annexin V-FITC/propidium iodide staining-based flow cytometry (reference value: 0.10%); type: functional
A549 [22] = assay: Induction of apoptosis in human A549 cells assessed as viable cells at 0.25 uM after 48 hrs by Annexin V-FITC/propidium iodide staining-based flow cytometry (reference value: 99.37%); type: functional; details: A549, 48 h, read-out: Activity
HepG2 = assay: Antiproliferative activity against human HepG2 cells after 48 hrs by SRB method; type: functional, cell-based; details: HepG2, 48 h; how it was run: as §2
A549 [23] = assay: Induction of apoptosis in human A549 cells assessed as necrotic cells at 0.25 uM after 48 hrs by Annexin V-FITC/propidium iodide staining-based flow cytometry (reference value: 0.06%); type: functional
A549 [24] = assay: Induction of apoptosis in human A549 cells assessed as apoptotic cells after 48 hrs by Annexin V-FITC/propidium iodide staining-based flow cytometry; type: functional, cell-based
MCF7 [25] = assay: Antiproliferative activity against doxorubicin-resistant human MCF7 cells after 48 hrs by SRB method; type: functional, cell-based; details: MCF7, 48 h; how it was run: as §2

- IC50 (A549 [2]): 73 nM
- Activity (Tubulin (Homo sapiens)): tde
- IC50 (A2780 [4]): 94 nM
- IC50 (A549 [6]): 110 nM
- IC50 (MCF7 [8]): 230 nM
- IC50 (SW480): 41 nM
- IC50 (A2780 [19]): 49 nM
- IC50 (Tubulin): 3600 nM
- IC50 (HepG2): 47 nM
- IC50 (MCF7 [25]): 45 nM
Structure (SMILES): CN(C)c1ccc(/C=C/C(=O)c2ccccc2-c2ccc(F)cc2)cc1
- Activity (A549 [1]): 33.86%
- Activity (A549 [3]): 75.71%
- Activity (A549 [5]): 34.43%
- Activity (A549 [7]): 69.1%
- IC50 [9]: 30 nM
- viability at 0.5 µM (A549 [10]): 12.3%
- IC50 [11]: 96 nM
- Ratio IC50 (MCF7 [12]): 0.68
- Activity (A549 [13]): 82.06%
- Ratio IC50 [14]: 0.72
- Activity (A549 [15]): Active
- Activity (A549 [16]): 34.67%
- Activity (A549 [17]): Active
- Ratio IC50 (A2780 [18]): 0.52
- Activity (A549 [20]): 45.45%
- Activity (A549 [21]): 42.86%
- viability at 0.25 µM (A549 [22]): 25.9%
- Activity (A549 [23]): 4.95%
- Activity (A549 [24]): Dose-dependent effect
